ChEMBL document CHEMBL4261642, “Design, synthesis, and ex vivo evaluation of a selective inhibitor for retinaldehyde dehydrogenase enzymes” (Bioorg Med Chem, 2018)

What was measured:
[1] = organism: Gallus gallus; experiment: Inhibition of N-terminal His6-tagged recombinant chick RALDH3 expressed in Escherichia coli BL21(DE3) cells at 250 nM using RAL as substrate assessed as Vmax preincubated for 20 mins followed by substrate addition and measured after 30 mins in presence of NADH by fluorescence assay (reference value: 107.3 +/- 15.97 pmol/microM/min)
[2] = molecular target: T1, Retinal dehydrogenase 2 (Gallus gallus) (UniProt O93344); experiment: Inhibition of N-terminal His6-tagged recombinant chick RALDH2 expressed in Escherichia coli BL21(DE3) cells up to 500 nM using RAL as substrate assessed as rate of inactivation preincubated up to 40 mins followed by substrate addition and measured after 30 mins in presence of NADH by fluorescence assay
T1 sequence (whole entry): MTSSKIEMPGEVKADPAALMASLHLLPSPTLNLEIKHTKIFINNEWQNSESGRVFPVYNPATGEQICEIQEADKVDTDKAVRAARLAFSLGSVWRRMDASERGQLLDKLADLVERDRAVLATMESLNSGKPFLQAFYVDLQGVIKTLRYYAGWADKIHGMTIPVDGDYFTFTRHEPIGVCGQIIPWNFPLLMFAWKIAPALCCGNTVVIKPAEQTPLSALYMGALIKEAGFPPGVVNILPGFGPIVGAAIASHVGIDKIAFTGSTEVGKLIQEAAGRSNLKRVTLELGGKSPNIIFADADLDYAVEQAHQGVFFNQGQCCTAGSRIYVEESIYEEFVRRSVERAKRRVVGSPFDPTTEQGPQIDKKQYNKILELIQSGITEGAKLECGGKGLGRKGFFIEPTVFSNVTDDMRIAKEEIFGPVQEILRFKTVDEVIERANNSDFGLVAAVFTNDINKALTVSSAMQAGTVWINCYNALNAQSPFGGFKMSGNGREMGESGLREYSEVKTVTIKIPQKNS
In short: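 Chick RALDH2 pre-incubated 10, 20 and 40 min with 0–500 nM inhibitor, then assayed with retinaldehyde/NAD+ by fluorimetric NADH. kobs taken from linear regression of log % activity remaining versus pre-incubation time. KI and kinact obtained by nonlinear regression of kobs versus inhibitor concentration.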

[3] = system: HEK293; experiment: Cytotoxicity against doxycycline-inducible chicken RALDH2 expressing HEK293 cells by measuring ATP production after 24 hrs by CelTiter-Glo assay; type: cell-based; details: Homo sapiens, HEK293, 24 h
In short: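 (Dox)RALDH2-eGFP HEK293 cells seeded at 10,000/well in DMEM + 10% FBS for 24 h, then switched to DMEM with 0.1% FBS containing 0–50 μM compound in DMSO (<0.5%) for 24 h at 37°C, 5% CO2. ATP read by luminescence and expressed as % of vehicle (0.5% DMSO) control. Two experiments, n = 5 per concentration.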

[4] = molecular target: T1, Retinal dehydrogenase 2 (Gallus gallus); experiment: (§1) Inhibition of N-terminal His6-tagged recombinant chick RALDH2 expressed in Escherichia coli BL21(DE3) cells at 250 nM using RAL as substrate assessed as remaining activity preincubated for 10 mins followed by all-trans-retinaldehyde and substrate addition measured after 30 mins in presence of NAD+ by fluorescence assay
In short: (§2)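 Chick RALDH2 (91 nM) pre-incubated with 250 nM inhibitor for 0–80 min at 37°C, alone or with 250 μM retinaldehyde or 250 μM NAD+. Reaction then started with the missing substrate and/or cofactor (250 μM retinaldehyde, 4 mM NAD), 30 min at 37°C. Fluorimetric NADH; % activity remaining. Triplicates.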

[5] = molecular target: T2, Retinal dehydrogenase 2 (Gallus gallus, UniProt O93344); experiment: Inhibition of N-terminal His6-tagged recombinant chick RALDH2 expressed in Escherichia coli BL21(DE3) cells using RAL as substrate preincubated for 20 mins followed by substrate addition and measured after 30 mins in presence of NADH by fluorescence assay
T2 sequence (O93344 whole entry): T1 sequence (whole entry)
In short: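 Purified His-tagged recombinant enzyme in dialysis buffer with 2 mM DTT. Amounts were chick RALDH1 2 μg (0.358 μM), chick RALDH2 0.5 μg (0.091 μM), chick RALDH3 2 μg (0.355 μM) and human RALDH2 1 μg (0.176 μM). Enzyme pre-incubated 20 min at 37°C with 0–10 μM inhibitor in DMSO. Reaction started with final 4 mM NAD+ in pyrophosphate pH 8.2 buffer plus 250 μM retinaldehyde, 30 min at 37°C. NADH read fluorimetrically (Ex/Em 540/590) against a standard curve. Triplicates, 3–5 experiments.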

[6] = molecular target: T1, Retinal dehydrogenase 2 (Gallus gallus); experiment: as §1, with “80” for “10”; in short: as §2

Compound: CC1=C(/C=C/C(C)=C/C=C/C(C)=C/C(=O)C(Cl)Cl)C(C)(C)CCC1
- Vmax [1]: 41.6 pmol/µM/min
- kobs [2]: 2.8e-05 to 0.012 min⁻¹
- IC50 [3]: 3090 nM
- Activity [4]: 30.4%
- IC50 [5]: 55 nM
- Activity [6]: 16.5%
